The source of these data is ChEMBL document CHEMBL1134681, “Pseudoproline-containing analogues of morphiceptin and endomorphin-2: evidence for a cis Tyr-Pro amide bond in the bioactive conformation” (J Med Chem, 2001).

The target of experiment [1] is Delta-type opioid receptor (Rattus norvegicus, UniProt P33533). Nature of the experiment: Binding affinity towards delta receptor in rat brain using [3H]DSLET. The class given is tissue-based.
The species named for experiment [2] is Mus musculus. Put plainly: In vitro inhibition of electrically evoked contractions of MVD (Mouse vas deferens). The class given is functional.
For experiment [3], the species on record is Cavia porcellus. Nature of the experiment: In vitro inhibition of electrically evoked contractions of GPI (Guinea pig ileum). The class given is functional.
Experiment [4] concerns the target T1, Mu-type opioid receptor (Rattus norvegicus, UniProt P33535). Nature of the experiment: (§1) Binding affinity towards mu receptor in rat brain using [3H]DAMGO. The class given is tissue-based.
For experiment [5], the species on record is Cavia porcellus. Put plainly: In vitro inhibition of electrically evoked contractions of GPI (Guinea pig ileum) relative to [Leu5]-enkephalin. The class given is functional.
A short description of experiment [6]: Ratio of inhibition of electrically evoked contractions of mouse vas deferens and inhibition of electrically evoked contractions of guinea pig ileum; IC50 ratio. The class given is functional. Put shortly:
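Ratio of normalized IC50 values from electrically stimulated mouse vas deferens versus guinea pig ileum.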

Experiment [7] is filed under the species Mus musculus. Put plainly: In vitro inhibition of electrically evoked contractions of MVD (Mouse vas deferens) relative to [Leu5]-enkephalin. The class given is functional.
Experiment [8] deals with T1, Mu-type opioid receptor. Described as §1. The class given is tissue-based. Put shortly:
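Rat brain membranes; competitive displacement of [³H]DAMGO (0.72 nM; Kd 1.3 nM), incubated 2 h at 0 °C. IC50 taken from log dose–displacement curves, converted to Ki by Cheng–Prusoff.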
This is another data set of the same source.

For experiment [9], the species on record is Cavia porcellus. Nature of the experiment: in vitro inhibition of electrically evoked contractions of GPI (Guinea pig ileum). The class given is functional.
The species named for experiment [10] is Mus musculus. Put plainly: in vitro inhibition of electrically evoked contractions of MVD (Mouse vas deferens). The class given is functional.
Experiment [11] is filed under the species Mus musculus. Put plainly: in vitro inhibition of electrically evoked contractions of MVD (Mouse vas deferens) relative to [Leu5]-enkephalin. The class given is functional. Put shortly: (§2)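 Electrically stimulated isolated tissue (guinea pig ileum or mouse vas deferens), with inhibition of evoked contractions as read-out. […] IC50 values were taken from these curves and normalized to that standard by a published procedure.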

The species named for experiment [12] is Cavia porcellus. Put plainly: in vitro inhibition of electrically evoked contractions of GPI (Guinea pig ileum) relative to [Leu5]-enkephalin. The class given is functional. Put shortly: as §2

Some results are limits rather than exact numbers.

Delta-type opioid receptor, sequence (P33533 whole entry): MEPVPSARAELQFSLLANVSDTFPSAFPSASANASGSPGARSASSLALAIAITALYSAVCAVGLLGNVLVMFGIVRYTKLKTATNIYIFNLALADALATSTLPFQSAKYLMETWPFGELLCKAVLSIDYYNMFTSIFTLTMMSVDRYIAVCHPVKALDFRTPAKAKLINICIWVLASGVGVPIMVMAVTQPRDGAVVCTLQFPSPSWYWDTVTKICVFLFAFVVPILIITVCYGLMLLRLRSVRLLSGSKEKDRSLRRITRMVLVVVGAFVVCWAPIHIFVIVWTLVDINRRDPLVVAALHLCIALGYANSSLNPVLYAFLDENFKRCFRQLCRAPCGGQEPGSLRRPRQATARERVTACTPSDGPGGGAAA
T1 sequence (P33535 whole entry): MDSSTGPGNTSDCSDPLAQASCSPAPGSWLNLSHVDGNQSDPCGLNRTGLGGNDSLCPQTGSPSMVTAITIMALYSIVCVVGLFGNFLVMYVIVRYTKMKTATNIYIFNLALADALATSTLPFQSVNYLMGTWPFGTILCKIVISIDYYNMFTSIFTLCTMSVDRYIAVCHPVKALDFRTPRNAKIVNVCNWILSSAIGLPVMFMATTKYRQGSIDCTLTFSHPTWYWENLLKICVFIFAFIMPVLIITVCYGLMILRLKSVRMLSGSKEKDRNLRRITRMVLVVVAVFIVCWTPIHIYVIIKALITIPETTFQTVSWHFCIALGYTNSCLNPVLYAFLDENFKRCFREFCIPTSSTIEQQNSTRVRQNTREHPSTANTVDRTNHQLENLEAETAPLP

With `NC(=O)[C@@H]1CCCN1C(=O)[C@@H](Cc1ccccc1)NC(=O)[C@@H]1CSCN1C(=O)[C@@H](N)Cc1ccc(O)cc1` [listing 1 of 2 here], the Ki (as a rule, a dissociation constant, usually derived from enzyme kinetics or from competition with a known ligand) in [1] was 2450 nM; in [4], 8.57 nM. The IC50 (commonly the concentration that gives 50% inhibition) in experiment [2] came out at 190 nM; in [3] it was 74.5 nM.
Consider `NC(=O)[C@@H]1CCCN1C(=O)[C@@H](Cc1ccccc1)NC(=O)[C@@H]1CSCN1C(=O)[C@@H](N)Cc1ccc(O)cc1` [listing 2 of 2 here], for which the Relative potency in experiment [5] came out at 3.3; in experiment [7], 0.06. The Ratio in [6] is listed as 5.45.
Take `CC1(C)SC[C@@H](C(=O)N[C@H](Cc2ccccc2)C(=O)N2CCC[C@H]2C(N)=O)N1C(=O)[C@@H](N)Cc1ccc(O)cc1` [listing 1 of 2 here]: the Ki in experiment [1] was over 10000 nM; in experiment [4], 37.7 nM. In addition, the 50% inhibitory concentration (IC50) turned out to be 1420 nM in [2] and 246 nM in experiment [3].
As for `CC1(C)SC[C@@H](C(=O)N[C@H](Cc2ccccc2)C(=O)N2CCC[C@H]2C(N)=O)N1C(=O)[C@@H](N)Cc1ccc(O)cc1` [listing 2 of 2 here], the figures for the Relative potency in experiment [5] and in [7] were 1 and 0.00803, respectively.
On to `NC(=O)[C@@H]1CCCN1C(=O)[C@@H](Cc1ccccc1)NC(=O)[C@@H]1COCN1C(=O)[C@@H](N)Cc1ccc(O)cc1` [listing 1 of 2 here], for which the values for the inhibition constant Ki in [1] and in experiment [4] were over 10000 nM and 58.9 nM, respectively. In addition, the values for the IC50 in [2] and in [3] were 1020 nM and 470 nM, respectively.
Take `NC(=O)[C@@H]1CCCN1C(=O)[C@@H](Cc1ccccc1)NC(=O)[C@@H]1COCN1C(=O)[C@@H](N)Cc1ccc(O)cc1` [listing 2 of 2 here]: the Relative potency in experiment [5] was 0.523; in [7], 0.0112.
As for `CC1(C)OC[C@@H](C(=O)N[C@H](Cc2ccccc2)C(=O)N2CCC[C@H]2C(N)=O)N1C(=O)[C@@H](N)Cc1ccc(O)cc1` [listing 1 of 2 here], the Ki in experiment [1] was over 10000 nM; in experiment [4], 96.5 nM. For the same compound, the IC50 in experiment [2] worked out at 851 nM; in [3], 860 nM.
Consider `CC1(C)OC[C@@H](C(=O)N[C@H](Cc2ccccc2)C(=O)N2CCC[C@H]2C(N)=O)N1C(=O)[C@@H](N)Cc1ccc(O)cc1` [listing 2 of 2 here], for which the results for the Relative potency in experiment [5] and in [7] were 0.286 and 0.0134, respectively. Also, the Ratio in experiment [6] was 2.17.
`NC(=O)[C@H](Cc1ccccc1)NC(=O)[C@H](Cc1ccccc1)NC(=O)[C@@H]1CSCN1C(=O)[C@@H](N)Cc1ccc(O)cc1` [listing 1 of 2 here]: the inhibitory constant (Ki) in [1] is 1980 nM; in experiment [4], 6.41 nM. Also, the IC50 in [2] amounted to 138 nM; in [3] it was 22.2 nM.
In the case of `NC(=O)[C@H](Cc1ccccc1)NC(=O)[C@H](Cc1ccccc1)NC(=O)[C@@H]1CSCN1C(=O)[C@@H](N)Cc1ccc(O)cc1` [listing 2 of 2 here], the Relative potency is 11.1 in experiment [5] and 0.0826 in experiment [7]. For the same compound, in [6], the Ratio was 6.22.
With `CC1(C)SC[C@@H](C(=O)N[C@@H](Cc2ccccc2)C(=O)N[C@@H](Cc2ccccc2)C(N)=O)N1C(=O)[C@@H](N)Cc1ccc(O)cc1` [listing 1 of 2 here], the Ki in [1] was over 10000 nM; in [8], 50.4 nM. Inhibition in experiment [3] was half-maximal at 502 nM (IC50).
As for `CC1(C)SC[C@@H](C(=O)N[C@@H](Cc2ccccc2)C(=O)N[C@@H](Cc2ccccc2)C(N)=O)N1C(=O)[C@@H](N)Cc1ccc(O)cc1` [listing 2 of 2 here], the Relative potency in experiment [5] was determined as 0.49. Further, the Inhibition – broadly, the share of the control response that was lost under treatment – in experiment [7] stood at 26%.
`CC1(C)OC[C@@H](C(=O)N[C@@H](Cc2ccccc2)C(=O)N[C@@H](Cc2ccccc2)C(N)=O)N1C(=O)[C@@H](N)Cc1ccc(O)cc1` [listing 1 of 2 here]: the inhibitory constant (Ki) is over 10000 nM in experiment [1] and 46.9 nM in experiment [4]. The IC50 worked out at 606 nM in experiment [2] and 305 nM in [3].
Turning to `CC1(C)OC[C@@H](C(=O)N[C@@H](Cc2ccccc2)C(=O)N[C@@H](Cc2ccccc2)C(N)=O)N1C(=O)[C@@H](N)Cc1ccc(O)cc1` [listing 2 of 2 here], the Relative potency in [5] was determined as 0.807; in experiment [7], 0.0188. For the same compound, the Ratio in experiment [6] was 1.99.
For the compound `NC(=O)[C@H](Cc1ccccc1)NC(=O)[C@H](Cc1ccccc1)NC(=O)[C@@H]1COCN1C(=O)[C@@H](N)Cc1ccc(O)cc1` [listing 1 of 2 here], the inhibition constant (Ki) was over 4000 nM in experiment [1] and 7.86 nM in experiment [4]. Besides, the concentration for half-maximal inhibition (IC50) in experiment [2] amounted to 151 nM; in experiment [3], 41.7 nM.
For `NC(=O)[C@H](Cc1ccccc1)NC(=O)[C@H](Cc1ccccc1)NC(=O)[C@@H]1COCN1C(=O)[C@@H](N)Cc1ccc(O)cc1` [listing 2 of 2 here], the Relative potency came to 5.9 in experiment [5] and 0.0755 in experiment [7]. In addition, the Ratio in experiment [6] is recorded as 3.62.
Take `NC(=O)[C@@H]1CCCN1C(=O)C(Cc1ccccc1)NC(=O)[C@H]1CCCN1C(=O)[C@@H](N)Cc1ccc(O)cc1` (stereo in doubt) [listing 1 of 2 here]: in experiment [1], the Ki is over 10000 nM. The half-maximal inhibitory concentration (IC50) in experiment [9] was determined as 109 nM; in [10], 594 nM.
Consider `NC(=O)[C@@H]1CCCN1C(=O)C(Cc1ccccc1)NC(=O)[C@H]1CCCN1C(=O)[C@@H](N)Cc1ccc(O)cc1` (stereo in doubt) [listing 2 of 2 here], for which the Relative potency in experiment [11] stood at 0.0192; in [12], 2.26.
With `NC(=O)[C@H](Cc1ccccc1)NC(=O)[C@H](Cc1ccccc1)NC(=O)[C@@H]1CCCN1C(=O)[C@@H](N)Cc1ccc(O)cc1` [ENDOMORPHIN 2], the IC50 was found to be 7.71 nM in experiment [9] and 15.3 nM in experiment [10].
For `CC(C)C[C@H](NC(=O)[C@H](Cc1ccccc1)NC(=O)CNC(=O)CNC(=O)[C@@H](N)Cc1ccc(O)cc1)C(N)=O` [[LEU5]ENKEPHALIN] the same measures were 246 nM and 11.4 nM.
